Measurements published in ChEMBL document CHEMBL4513216, “Probing the Open Global Health Chemical Diversity Library for Multistage-Active Starting Points for Next-Generation Antimalarials” (ACS Infect Dis, 2020).

Assay: Toxicity liver stage against HepG2, at 10uM
Assay type: cell-based
Parameters: test concentration 10 uM, cell line HepG2-A16-CD81EGFP
Details: human, HepG2-A16-CD81EGFP cells; read-out: INHIBITION
Method in brief: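 Uninfected HepG2-A16-CD81EGFP cells, 3 × 10^3 per well, 1536-well, plated on prespotted compound at 10 μM final, parasite-free screening media added to match infected plates; puromycin 10 μM positive, DMSO 0.5% negative; run in parallel with 48 h PbLuc assay at 37 °C, 5% CO2; viability by CellTiter-Glo luminescence, normalized to controls.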

Structure (SMILES) | cytotoxicity at 10 µM
O=C(c1cccnc1)N1CCN2C(=O)N(Cc3ccc(F)cc3)C[C@H]2C1 | -0.756%
O=C1CCNc2ccccc2CN1Cc1ccco1 | 1.22%
COC(=O)COn1c(SC)nc2ccccc2c1=O | -6.53%
CC(C)(C)C1SCC(=O)Nc2c1c(O)nn2C1CCCC1 (configuration not stated) | 3.36%
CCNC(=O)NCc1nn(CCN2CCCC2)c(=O)c2ccccc12 | -3.85%
O=C(NC1CCCC1)C1CCN(c2cc(-n3ccnc3)ncn2)CC1 | -9.19%
CNC(=O)CS(=O)(=O)C1CCN(S(=O)(=O)c2cccnc2)CC1 | -1.68%
Cn1cnc2c1C(COCC1CC1)CN(C(=O)c1ccsc1)C2 (configuration not stated) | 4.73%
CCO[C@@H]1CC[C@H]2[C@H]1OCCN2C(=O)c1ccc(C)o1 | -149%
Cc1cc2nc(SCC(=O)N3CCOCC3)n(C(C)C)c(=O)c2[nH]1 | 11%
COc1cccc(C(=O)Oc2cc(=O)n3cccc(C)c3n2)c1 | 6.36%
Cc1ccc(Sc2ccc(N3CCC(C(=O)O)CC3)nn2)cc1 | -0.0154%
O=c1[nH]nc2c(N3CCCCCC3)nccn12 | 10.5%
Cn1cc2c(n1)C(CNC(=O)Cc1ccsc1)OCC2 (configuration not stated) | 0.175%
O=C(NCCCN1CCOCC1)c1ccn(COc2ccc(Br)cc2)n1 | 5.39%
Cc1cc(C(F)(F)F)nn1C(C)C(=O)Nc1ccc(Cl)cn1 (configuration not stated) | 11.6%
CC(C)(C)NC(=O)CCn1ncc2c(Cl)cccc21 | 7.25%
CC(C)C[C@H](N)COc1cccc(F)c1Oc1ccccc1 | -5.08%
CN(C)c1cccc(C2CCN(c3ncccn3)CC2)n1 | -8.41%
Cc1nn(C)cc1CN(Cc1ccccn1)Cc1ccccc1Cl | 1.2%
O=C(NC1CC1)C1CCc2nnc(-c3cccnc3)n21 (configuration not stated) | 8.96%
CCC1CCCCN1C(=O)Cn1cnc(C#N)n1 (configuration not stated) | -22.1%
O=C1CC(C(=O)Nc2nnc(-c3cccs3)[nH]2)c2ccccc2N1 (configuration not stated) | -0.921%

Structure (SMILES) | cytotoxicity at 10 µM
Fc1ccc2c(c1)CCC2NCc1ccc(N2CCOCC2)cc1 (configuration not stated) | -1.54%
O=C(Nc1ccc2c(c1)C(=O)NC2=O)c1cccs1 | -4.08%
COCCn1nc(C(=O)N2CCOCC2C)ccc1=O (configuration not stated) | -8.97%
COC(=O)N1CCCC(C(=O)NCCc2c[nH]c3cc(C)ccc23)C1 (configuration not stated) | -5.95%
CCc1ccsc1C(=O)NC(C#N)CC(C)C (configuration not stated) | -15%
N#Cc1ccc(Cl)cc1NCC1CC1 | -3.7%
CCC(c1ccc(F)cc1F)N1CCN(CCO)CC1 (configuration not stated) | -4.34%
O=C(Nc1ccc(F)cc1F)NC1(CO)CCOCC1 | -40.4%
COC(=O)CCNC(=O)c1c[nH]cc1-c1ccccc1OC | 6.17%
COCCS(=O)(=O)NC(C)c1cccc(C)c1C (configuration not stated) | 6.13%
COCCCn1ccc(NC(=O)NCCn2ccnc2)n1 | -2.14%
CCC(NCc1nccn1C)c1nc(C(F)(F)F)cs1 (configuration not stated) | 0.245%
CCN(CC1CCCO1)S(=O)(=O)c1cc(NC(C)=O)ccc1C (configuration not stated) | 1.82%
CC(NC(=O)N1CCNC(=O)CC1)c1ccc(C(F)(F)F)cc1 (configuration not stated) | 13.7%
O=C(CN1CCC2(CCCCC2)C1)NCC(F)(F)F | -10.5%
Cc1ccc(OCCN(C)Cc2ccc(S(=O)(=O)N(C)C)o2)cc1 | -14.8%
COc1cccc(C(O)C(=O)N(C)CCc2ccccn2)c1 (configuration not stated) | 0.413%
CCNC(c1ccc(F)cc1)c1cccnc1 (configuration not stated) | 2.73%
O=C(NCCCc1nc(=O)[nH][nH]1)Nc1cccc(F)c1 | -51.1%
CC(C)OCCCNC(=O)NCc1cccc(-n2ccnc2)c1 | 18.5%
Cc1ccccc1CN(C)C(=O)c1ccoc1 | 2.2%
O=C(NCc1nnc2n1CCCCC2)N1CCC2(CCCCC2)C1 | -13.4%
Cc1n[nH]c(C)c1C1CCCN1C(=O)CNC(=O)C(C)(C)C (configuration not stated) | -29%

Structure (SMILES) | cytotoxicity at 10 µM
CC(C)n1c2ccccc2c2c1cc(C(=O)N(C)C)n2C(=O)N(C)C | -95%
CO[C@@H]1CC[C@H]2[C@H]1OCCN2C(=O)COc1ccc(C)cc1 | -99%
O=C(c1ccc2c(c1)OCO2)N1CCC[C@]2(C[C@H](OCC3CC3)CO2)C1 | 2.34%
CCN(CC)C(=O)[C@@H]1C[C@@H](NC(=O)c2cccc(N(C)C)c2)CN1C | 6.69%
Cn1c(C(N)=O)cc2c1CN(C(=O)C1CC(=O)N(C(C)(C)C)C1)CC2 (configuration not stated) | -49.6%
COc1ccccc1OCCn1c(C)c(C)oc1=O | -3.05%
Cn1nc(CN2CCCN(C3CCCC3)CC2)c2c(Cl)cccc21 | 11%
CC1(C)CN(C(=O)c2cnc(CN3CCCC3)s2)CC[C@]1(C)O | -15.1%
NC(=O)c1csc(N2CCN(C3CCc4ccccc4C3)CC2)n1 (configuration not stated) | 1.67%
O=C(c1cc(=O)[nH]c(=O)[nH]1)N1CCCC(CO)(CC2CC2)C1 (configuration not stated) | -3.02%
Nc1ncccc1CN1CCOCC1CC(=O)NCc1ccccn1 (configuration not stated) | 9.66%
Cc1nc(CN2CCCC(CCc3ccccc3C)C2)c[nH]1 (configuration not stated) | -1.35%
COc1ncc(C(=O)N2CCCC3(C=Cc4ccccc4O3)CC2)cn1 (configuration not stated) | 7.61%
COC(=O)c1ccc(N2CCN(C(=O)CCCc3cn[nH]c3)CC2)cc1 | -4.32%
Cc1cc(C(F)(F)F)nc(CNC(=O)CCCN2CCCCC2)n1 | -53.1%
COCCc1noc(CN(C)c2nc(C)nc(C)c2C)n1 | 4.24%
Cc1cccc(CN2CCCC(O)(CNCCc3c[nH]cn3)C2=O)c1 (configuration not stated) | 1.31%
CNCc1cn(CC2CCN(Cc3cccs3)CC2)nn1 | -4.47%
C[C@@H]1CN(C2CCN(c3ccccc3F)CC2)C[C@]1(C)O | -2.19%
CCNc1ncc(C(=O)NC(CC)c2ccnn2C)cn1 (configuration not stated) | -2.4%
O=C(CC1COCCN1)NCCc1nc(-c2ccccn2)no1 (configuration not stated) | -0.849%
CC(C)C1CN(C(=O)c2cn3ccccc3n2)CCCN1CC1CC1 (configuration not stated) | -13.6%
CCOCC(=O)N1CCC(Cc2nnc(SC)n2C)CC1 | -53%

Structure (SMILES) | cytotoxicity at 10 µM
CC(C)CN1CCCC1c1ccc(C(=O)Nc2cn(C)nn2)s1 (configuration not stated) | -4.69%
Cn1ccc(C(=O)N2CCC3(CCC(=O)N(C4CCCC4)C3)CC2)n1 | -6.19%
Cn1c(N2CCOCC2)nc2cc(C(=O)NCc3cccnc3)ccc21 | 0.678%
COc1cnc(N2CCCN(Cc3ccc(F)cc3)CC2)nc1 | -5.41%
COc1cc(C)cc(-c2nc3c([nH]2)CCNC3)c1OC | 4.46%
COc1cc(C2CC(=O)Nc3c2nc2n3CCCC2)ccc1O (configuration not stated) | -4.27%
COc1ccc(CCN2C(=O)O[C@@H]3CN(C4CCSCC4)C[C@@H]32)cc1 | 1.6%
O=c1cc(-c2cccnc2)nc(-c2ccc(CN3CC[C@@H](O)C3)cc2)[nH]1 | 2.89%
Cc1cc2nc(C(C)C)cc(NC(C)c3nncn3C)n2n1 (configuration not stated) | 2.83%
CCc1cc(NCCCC2CCOC2)n2nccc2n1 (configuration not stated) | 5.04%
CC(=O)N1CCC(NC(=O)N2CCN(c3cnccn3)CC2)CC1 | 6.47%
CCOc1ccc(CN2CCN(C(=O)c3cc(C4CC4)[nH]n3)CC2)cc1 | 36.1%
CN1CCOC(CN(C(=O)CN2CCCC2=O)c2nccs2)C1 (configuration not stated) | -7.06%
Cc1nn(C)c(Cl)c1C1CCCN1C(=O)c1ccc(O)nc1 (configuration not stated) | -11.2%
CCOc1ccc2c(c1)CN(Cc1nc3c(cnn3C)c(=O)[nH]1)CC2 | -0.373%
Cc1ccc(-c2noc(CN3CCCC(Cn4cncn4)C3)n2)cc1 (configuration not stated) | -7.12%
CN(CC(=O)N1CCCC1Cn1cccn1)Cc1ccccc1 (configuration not stated) | -2.12%
COc1cc(C)sc1C(=O)N1CCCC(n2nc(C)nc2C)C1 (configuration not stated) | -13.6%
O=C(c1cc2ccccc2[nH]1)N1CCCCC1Cn1cccn1 (configuration not stated) | 1.27%
CC(NCc1ccccc1Cl)c1ccc(OCC(=O)NC2CC2)cc1 (configuration not stated) | -12.7%
O=C(O)c1cc(S(=O)(=O)Nc2ccc(F)c(Cl)c2)cc2c1OCCO2 | -2.33%
CCc1noc(CN2CCN(CC(O)c3ccccc3)CC2)n1 (configuration not stated) | 1.19%
Cc1cc(C2CCCN2CCC(=O)N2CCc3sccc3C2)no1 (configuration not stated) | -16.1%

Structure (SMILES) | cytotoxicity at 10 µM
CN(Cc1ccsc1)C(=O)Nc1cccnc1N1CCCC1 | -4.37%
CN(Cc1ccc2c(c1)OCCO2)C(=O)NCCc1cnn(C)c1 | -9.12%
Cn1cnc(S(=O)(=O)NCCCN2CCOCC2)c1Cl | -11.2%
O=C(Cc1noc2ccccc12)N1CCCC1c1noc(C2CC2)n1 (configuration not stated) | 61.5%
O=S(=O)(CCCN1CCCC1Cn1cncn1)c1ccccc1 (configuration not stated) | -7.64%
c1ccc(C(OCCNC2CCc3ncnn3C2)c2ccccc2)cc1 (configuration not stated) | -18.4%
Cc1ccoc1C(=O)NCC(Cc1ccc(F)cc1)C(N)=O (configuration not stated) | -0.77%
CC(C)c1nc(CN2CCCCC2)cs1 | 20.2%
Cn1cc(CN2Cc3c(cnn3C)C(COCC3CC3)C2)cn1 (configuration not stated) | -2.8%
O=S(=O)(C1CC1)N1CC[C@@H](OCC2CC2)[C@@H]1Cc1ccncc1 | 10.9%
CC(C)N1[C@H](Cn2cncn2)C[C@@H]2CN(Cc3ccsc3)CC[C@@H]21 | -117%
c1cc(-c2ccc3nc(C4CCN(CC5CC5)CC4)nn3c2)ccn1 | -0.966%
CN(Cc1cccnc1)C1CC2(CCN(c3ccccn3)CC2)C1 | 2.86%
CCc1cccc2c(CC(=O)N(C)CCN(C)C)c(C)[nH]c12 | 1.26%
COc1ncccc1CN1C[C@@H]2OCCN(CCN(C)C)[C@@H]2C1 | 11.8%
Cn1ncc2c1C(COCC1CC1)N(C(=O)c1ccncn1)CC2 (configuration not stated) | -132%
CC(C)CN1CC[C@H]2OCC[C@@H](C(=O)N3CCCO3)[C@@H]2C1 | 3.45%
COc1ccc(CN2CCc3ncnc(C4CC4)c3CC2)cc1 | -148%
O=c1[nH]c2cn(-c3cccc(F)c3)c(=O)n2[nH]1 | -0.687%
CCCN1C[C@@H]2CC[C@H]1CN(Cc1cccc(-n3cccn3)c1)C2 | -1.69%
